In ChEMBL document CHEMBL1132219, “Synthesis of novel phenserine-based-selective inhibitors of butyrylcholinesterase for Alzheimer's disease” (J Med Chem, 1999):
pIC50: −log10 of the molar value.

Assays:
[1] = target: Acetylcholinesterase (Homo sapiens, UniProt P22303); experiment: Ability to inhibit acetylcholinesterase (AChE), freshly prepared from human erythrocytes
Summary of the method: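 AChE from freshly collected blood: erythrocytes washed five times in isotonic saline, lysed in 9 volumes of 0.1 M Na3PO4 pH 7.4 with 0.5% Triton-X, diluted to final 1:200. Compounds preincubated with enzyme 30 min at room temperature, then with substrate and DTNB 25 min at 37 °C, pH 8.0. Final range 0.3 nM–[…] in half-log steps. IC50 from logit-activity versus log concentration. Four runs.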

[2] = target: T1, Cholinesterases; ACHE & BCHE (Homo sapiens) (UniProt P06276+P22303); experiment: BChE selectivity = IC50(AChE) / IC50(BChE).; type: protein assay
T1 sequence (P06276 whole entry, looked up): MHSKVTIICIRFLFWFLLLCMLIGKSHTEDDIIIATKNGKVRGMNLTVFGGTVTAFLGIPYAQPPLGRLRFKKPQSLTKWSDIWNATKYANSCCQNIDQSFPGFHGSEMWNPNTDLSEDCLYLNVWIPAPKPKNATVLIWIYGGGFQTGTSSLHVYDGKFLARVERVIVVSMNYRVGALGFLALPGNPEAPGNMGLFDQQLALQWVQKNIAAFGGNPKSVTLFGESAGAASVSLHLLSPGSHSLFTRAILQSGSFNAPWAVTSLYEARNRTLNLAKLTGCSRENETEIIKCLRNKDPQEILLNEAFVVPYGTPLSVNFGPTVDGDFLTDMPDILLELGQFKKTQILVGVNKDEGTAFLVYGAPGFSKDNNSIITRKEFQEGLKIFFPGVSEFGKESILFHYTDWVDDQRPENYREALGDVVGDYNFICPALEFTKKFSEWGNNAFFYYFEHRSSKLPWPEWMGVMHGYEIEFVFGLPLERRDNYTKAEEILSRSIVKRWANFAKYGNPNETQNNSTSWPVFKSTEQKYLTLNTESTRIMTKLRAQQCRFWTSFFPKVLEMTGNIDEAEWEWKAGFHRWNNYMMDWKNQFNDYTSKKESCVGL
T1 sequence (P22303 whole entry, looked up): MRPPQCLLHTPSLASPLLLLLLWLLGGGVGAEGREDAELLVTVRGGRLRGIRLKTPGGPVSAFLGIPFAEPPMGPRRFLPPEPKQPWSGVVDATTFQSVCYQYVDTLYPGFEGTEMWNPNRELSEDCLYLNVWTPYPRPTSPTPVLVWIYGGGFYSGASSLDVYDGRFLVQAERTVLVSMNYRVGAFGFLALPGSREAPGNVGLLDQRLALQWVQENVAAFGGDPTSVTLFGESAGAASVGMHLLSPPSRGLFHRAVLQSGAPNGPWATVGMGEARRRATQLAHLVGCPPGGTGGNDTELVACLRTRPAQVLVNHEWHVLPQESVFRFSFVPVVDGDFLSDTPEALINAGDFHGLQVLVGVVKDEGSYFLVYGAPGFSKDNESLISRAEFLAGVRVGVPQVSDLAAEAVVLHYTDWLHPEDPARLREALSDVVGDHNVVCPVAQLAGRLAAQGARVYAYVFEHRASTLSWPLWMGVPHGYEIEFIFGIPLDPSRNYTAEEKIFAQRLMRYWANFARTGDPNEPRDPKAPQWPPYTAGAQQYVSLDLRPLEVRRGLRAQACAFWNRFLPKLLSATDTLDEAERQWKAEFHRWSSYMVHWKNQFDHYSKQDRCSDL

[3] = target: Cholinesterase (Homo sapiens, UniProt P06276); experiment: Ability to inhibit butyrylcholinesterase (BChE), freshly prepared from human plasma; type: cell-free
Cholinesterase, sequence (P06276 whole entry): as the sequence (P06276 whole entry, looked up) above

[4] = target: T1, Cholinesterases; ACHE & BCHE (Homo sapiens); experiment: AChE selectivity = IC50(BChE) / IC50(AChE).; type: protein assay

Acetylcholinesterase, sequence (P22303 whole entry): as the sequence (P22303 whole entry, looked up) above

| Structure (SMILES) | pIC50 [1] | Selectivity [2] | pIC50 [3] | Selectivity [4] |
| --- | --- | --- | --- | --- |
| CC(C)c1ccc(NC(=O)Oc2ccc3c(c2)[C@]2(C)CCN(Cc4ccccc4)C2N3Cc2ccccc2)cc1 (some centres not stated) | < 4.52 | > 227 | 6.88 | – |
| Cc1ccccc1NC(=O)Oc1ccc2c(c1)[C@]1(C)CCN(C)C1N2Cc1ccccc1 (some centres not stated) | 7.00 | – | 6.22 | 6 |
| CC(C)c1ccc(NC(=O)Oc2ccc3c(c2)[C@]2(C)CCNC2N3)cc1 (some centres not stated) | 6.96 | 110 | 9.00 | – |
| Cc1ccccc1NC(=O)Oc1ccc2c(c1)[C@]1(C)CCN(CCc3ccccc3)C1N2C (some centres not stated) | 6.26 | – | 5.75 | 3 |
| CC(C)c1ccc(NC(=O)Oc2ccc3c(c2)[C@]2(C)CCNC2N3C)cc1 (some centres not stated) | 6.49 | 39 | 8.08 | – |
| CC(C)c1ccc(NC(=O)Oc2ccc3c(c2)[C@]2(C)CCN(C)C2N3Cc2ccccc2)cc1 (some centres not stated) | 4.89 | 152 | 7.07 | – |
| Cc1ccccc1NC(=O)Oc1ccc2c(c1)[C@]1(C)CCN(C)C1N2 (some centres not stated) | 7.40 | – | 5.84 | 36 |
| Cc1ccccc1NC(=O)Oc1ccc2c(c1)[C@]1(C)CCN(C)C1N2C (some centres not stated) | 7.99 | – | – | – |
| CC(C)c1ccc(NC(=O)Oc2ccc3c(c2)[C@]2(C)CCN(C)C2N3)cc1 (some centres not stated) | 5.69 | 26 | 7.11 | – |
| Cc1ccccc1NC(=O)Oc1ccc2c(c1)[C@]1(C)CCNC1N2C (some centres not stated) | 7.77 | – | 5.66 | 127 |
| Cc1ccccc1NC(=O)Oc1ccc2c(c1)[C@]1(C)CCNC1N2 (some centres not stated) | 6.55 | – | 6.40 | 1 |
| Cc1ccccc1NC(=O)Oc1ccc2c(c1)[C@]1(C)CCN(Cc3ccccc3)C1N2Cc1ccccc1 (some centres not stated) | 5.75 | 3 | 6.19 | – |
| CN1CC[C@@]2(C)c3cc(OC(=O)Nc4ccccc4)ccc3N(C)C12 (some centres not stated) | – | – | – | 65 |
| CC(C)c1ccc(NC(=O)Oc2ccc3c(c2)[C@]2(C)CCN(CCc4ccccc4)C2N3C)cc1 (some centres not stated) | < 4.52 | – | 8.22 | – |
